Source: PubChem BioAssay (several laboratories)
C2C12 statin: suppressors of statin myotoxicity in C2C12 myotubes, primary screen, cell-based, single point, plate reader | actives 0.78% (n = 330,000) | rescue of ATP level, % at 7.49 µM | C2C12 myotubes + simvastatin, ATP luminescence, 48 h; scaled: DMSO 0, geranylgeraniol control 100;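 active = mean ATP rescue above about 67%, or every replicate alone reaching that limit, limit read from the data, passing the limit was not always enough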;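 also: myotubes were challenged with 10 µM simvastatin during compound exposure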
Efflux pump inh: inhibitors of Candida efflux pumps in yeast, primary screen, S. cerevisiae, Nile Red, multiplex; S. cerevisiae Candida pump triplex; inhibition, % at 10 µM; actives 0.44% (n = 330,000); AID 485275, 2010;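 active = plate passing quality check with inhibition over a set limit, or well fluorescence over plate mean plus 4 SD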;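 also: Nile Red retained in pooled yeast measured as flow cytometry median fluorescence; higher means more Nile Red kept so more efflux inhibition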
Cneo AK release: Cryptococcus neoformans cell lysis inducers, primary screen, AK release luminescence, single concentration | actives 0.2% (n = 360,000) | C. neoformans lysis, adenylate kinase release luminescence, 4 h; normalised: neutral wells 0, clomiphene wells 100 | lysis activity, % at 15 µM;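 active = mean lysis activity across replicates of at least 80%, whatever share of replicates individually reach that level; inactive = mean lysis activity below 80%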
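Material – log-phase Cryptococcus neoformans yeast cells · Input – 5 × 10^6 yeast cells/mL · Medium – fresh YPD growth medium · Doses – single compound concentration per well · Timing – static 4 h at 37 °C with compound, 1 h detection · Detection – adenylate kinase release luminescence · Read-out – signal increase indicating cell lysis · Control set – Clomiphene as positive lysis control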
SUMO Mot1 rescue: yeast Mot1-301 growth rescue at high temperature, primary screen, SUMOylation pathway inhibitor project, S. cerevisiae, ATP luminescence, 38.5C. S. cerevisiae Mot1-301 growth rescue; percent above DMSO median, 100 means doubled. growth rescue, % at 18.8 µM. AID 2716, 2010. actives 1% (n = 320,000);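 active = every valid replicate shows activation above 250% relative to neutral control wells; inactive = the rest, any valid replicate at or below 250%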
Yeast Mot1 SUMO: growth restoration of Mot1-301 yeast on galactose, dose response, SUMO pathway inhibitor project, whole organism, S. cerevisiae, ATP luminescence, cherry-picked samples; shares compounds with SUMO Mot1 rescue; S. cerevisiae Mot1-301 galactose growth, 24 h; -100 = growth of slx-deleted rescue strain; growth activity, percent, % at 42 µM; 2,300 tested, under 10 active; AID 493004, 2010;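 active = Signal drops as the depositor expects, and the fitted half-maximal dose is no more than ten times the top valid tested dose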;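 also: more negative values mean stronger growth rescue toward the control strain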
Each line names hits and unclear results; the compound was inactive in the other large screens (follow-up assays come after a bar, where shown). Hits are enriched below; roughly 1.8% of the tested compounds scored in any of these assays.

O=C(c1ccccc1F)N1CCN=C1SCc1cccnc1	SUMO Mot1 rescue 569 | Yeast Mot1 SUMO inactive
O=C1CCC(/C=C/c2ccccc2)=NN1Cc1ccc(Cl)c(Cl)c1	SUMO Mot1 rescue 659 (no result: C2C12 statin, Cneo AK release) | Yeast Mot1 SUMO inactive
CCC(=O)N[C@H]1C=C[C@@H](CC(=O)NCC2CCCCC2)O[C@@H]1CO	none (no result: Efflux pump inh, SUMO Mot1 rescue)
NC(=O)CSc1nc2cc3c(cc2c(=O)n1CCCC(=O)NCc1ccc2c(c1)OCO2)OCO3	none
CC(C)(C)c1ccc(NC(=O)CON=C(N)c2ccccc2)cc1	none (no result: Efflux pump inh, SUMO Mot1 rescue)
O=C(CCNC(=O)C1CCN(S(=O)(=O)c2ccc(F)cc2)CC1)NCCc1cccc(F)c1	none
Cc1cc(NC(=O)CC2CCCC2)ccc1Br	SUMO Mot1 rescue 386 | Yeast Mot1 SUMO inactive
CC1(C)CC(=O)C2=C(C1)Oc1ncn(CCO)c(=N)c1C2c1ccccc1 (centres undefined)	SUMO Mot1 rescue 543 | Yeast Mot1 SUMO inactive
NC1=NC2(CCCC2)N=C(Nc2ccccc2)N1	SUMO Mot1 rescue 722 | Yeast Mot1 SUMO inactive
CC(C)C(NS(=O)(=O)c1ccccc1F)C(=O)N1CCc2ccccc2C1 (centres undefined)	none
Cc1onc(-c2ccccc2)c1C(=O)N/N=C/C=C/c1ccccc1	SUMO Mot1 rescue 382 (no result: C2C12 statin) | Yeast Mot1 SUMO inactive
CCC(C)(C)NC(=O)C(c1cccs1)N(C(=O)c1ccn[nH]1)c1cccc(OC)c1 (centres undefined)	none (no result: C2C12 statin, Cneo AK release)
COc1cccc(C2CC(c3cccc(NS(C)(=O)=O)c3)=NN2C(=O)c2ccccc2)c1OC (centres undefined)	SUMO Mot1 rescue 387 (no result: C2C12 statin) | Yeast Mot1 SUMO inactive
OC1(c2ccccc2)C/C(=N\n2cnnc2)C=C1c1ccccc1 (centres undefined)	none (no result: Cneo AK release)
O=S(=O)(c1ccc(C2CCCCC2)cc1)N1CCCC1	SUMO Mot1 rescue 621 | Yeast Mot1 SUMO inactive
CCCOC(=O)c1c(NC(=O)/C=C/c2cnn(C)c2C)sc(C(=O)OC)c1C	SUMO Mot1 rescue active (no result: C2C12 statin) | Yeast Mot1 SUMO inactive
Clc1cccc(Cc2c(-c3ccccc3)nc3ccc(Br)cn23)c1	none (no result: Efflux pump inh, SUMO Mot1 rescue)
CN(Cc1n[nH]c(=S)n1C)S(=O)(=O)c1ccccc1	none
COc1ccc(S(=O)(=O)Cc2ccc(C(=O)N3CCN(c4ccc(Cl)cc4)CC3)o2)cc1	none
CCCC(O)(CCC)C(=O)NNc1ccc(C)cc1	SUMO Mot1 rescue 643 (no result: C2C12 statin, Cneo AK release) | Yeast Mot1 SUMO inactive
O=C(c1ccc2c(c1)OCO2)N1CCCCN2[C@H](C1)[C@@H](c1ccc(-c3ccccc3)cc1)[C@@H]2CO	none (no result: C2C12 statin, Efflux pump inh, SUMO Mot1 rescue)
Cc1ccc(-c2cc(C(=O)O)c3ccccc3n2)s1	SUMO Mot1 rescue 891 | Yeast Mot1 SUMO inactive
Cc1ccc(C(NC(=O)C2CCN(CCOc3ccc(Cl)cc3)CC2)c2ccccn2)cc1 (centres undefined)	none (no result: Efflux pump inh, SUMO Mot1 rescue)
O=C(COC(=O)CSc1ccc2ccccc2c1)NC1CC1	none
CCOC(=O)c1cc2c(ccn2-c2ccc(F)cc2)n1CC(=O)N1CCN(C(=O)c2ccco2)CC1	SUMO Mot1 rescue 378 (no result: C2C12 statin) | Yeast Mot1 SUMO inactive
CCc1ccc2c(CN3CCc4cc(OC)c(OC)cc4C3)cc(=O)oc2c1	none
COc1ccc(N2C(=O)CSC23CCCCC3)cc1	SUMO Mot1 rescue active | Yeast Mot1 SUMO inactive
CCC(C(=O)Nc1cccnc1)c1ccccc1 (centres undefined)	SUMO Mot1 rescue 422 | Yeast Mot1 SUMO inactive
COc1ccc(CC(=O)Nc2c3c(nn2-c2ccccc2C)CS(=O)C3)cc1 (centres undefined)	none
CC(C)CCNC(=O)Nc1ccc2c(c1)N(C)C(=O)CS2	SUMO Mot1 rescue active (no result: C2C12 statin, Cneo AK release) | Yeast Mot1 SUMO inactive
C[C@@H]1CCCCO[C@H](CN(C)S(=O)(=O)c2cn(C)cn2)[C@@H](C)CN([C@H](C)CO)C(=O)c2cc(NC(=O)Nc3cccc4ccccc34)ccc2O1	none (no result: C2C12 statin, Efflux pump inh, SUMO Mot1 rescue)
Cc1ccc(NC(=S)N2CCN(Cc3ccc4c(c3)OCO4)CC2)c(C)c1	SUMO Mot1 rescue 378 (no result: C2C12 statin) | Yeast Mot1 SUMO inactive
Cc1cc(C)c(C#N)c(SCC(=O)N2CCCCC2)n1	none (no result: C2C12 statin)
O=C1CCCc2ccccc2N1Cc1ccccc1	none (no result: C2C12 statin, Cneo AK release)
Cc1ccccc1-c1nnnn1C1CCS(=O)(=O)C1 (centres undefined)	SUMO Mot1 rescue active (no result: C2C12 statin, Cneo AK release) | Yeast Mot1 SUMO inactive
